# Compounds with a hit are over-represented: about 1.5% of the library has one in this group of screens.
# CHT allo act = allosteric activators of human choline transporter CHT; CHT-expressing cells, membrane potential dye, choline EC20; active compounds read high; LV-AA mutant CHT in HEK293 cells; B-score at 10 µM; 0.49% of 310,000 active;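 active means initial fluorescence not abnormally high and integrated response B-score, plate-corrected, over 3 SD above library mean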
# Target sequence (Q9GZV3 whole entry, looked up): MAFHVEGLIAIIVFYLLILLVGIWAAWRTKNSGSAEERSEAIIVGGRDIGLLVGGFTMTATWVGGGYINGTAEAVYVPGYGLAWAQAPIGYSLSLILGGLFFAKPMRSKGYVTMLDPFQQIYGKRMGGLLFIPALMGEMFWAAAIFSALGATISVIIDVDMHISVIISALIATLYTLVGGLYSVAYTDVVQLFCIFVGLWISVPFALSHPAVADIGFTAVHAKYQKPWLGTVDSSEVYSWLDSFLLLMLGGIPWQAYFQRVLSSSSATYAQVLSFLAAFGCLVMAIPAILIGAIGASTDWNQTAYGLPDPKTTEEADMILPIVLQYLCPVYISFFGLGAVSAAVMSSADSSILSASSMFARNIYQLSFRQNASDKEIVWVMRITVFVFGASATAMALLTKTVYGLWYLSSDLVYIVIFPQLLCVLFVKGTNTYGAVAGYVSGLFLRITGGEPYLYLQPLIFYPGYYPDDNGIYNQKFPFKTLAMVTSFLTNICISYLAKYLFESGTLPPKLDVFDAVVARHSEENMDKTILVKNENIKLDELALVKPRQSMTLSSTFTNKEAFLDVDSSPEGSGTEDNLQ
# VLA-4 inh = inhibition in a human VLA-4 binding assay; P13612; VLA-4 expressing cells, ligand binding flow cytometry; inhibition, % (about 7 µM as worked out from the volumes in the protocol); 0.2% of 330,000 active; AID 2557; in the data active means inhibition above about 50%
# CHT inh = human CHT choline transport inhibition; CHT-expressing cells, membrane potential dye, choline response; active compounds read low; B-score at 10 µM; 0.86% of 310,000 active;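 active means B-score over 3 SD under the library average, and starting fluorescence ratio not unusually high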;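 further: choline stimulus applied at its EC90 after an EC20 pre-addition; B-score computed on integrated fluorescence ratio after choline addition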
# T cell modulator = T cell immune modulation candidate; response (vesicle binding), % at 7 µM; AID 2052; 0.068% of 330,000 active; 2C CD8+ T cell-vesicle binding, flow cytometry; active compounds read low;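 active means response, share of CD8 T cells binding vesicles, and their 90th percentile fluorescence all below set limits, cut at about 80% in these data, passing the limit was not always enough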;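 further: values below 100% mean blocked vesicle binding to the CD8+ T cells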
#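 Also added: QL9-peptide-loaded Drosophila micro-vesicles bearing Ld, ICAM-1 and B7-1; Test system: purified 2C TCR transgenic mouse naive CD8+ T cells; Measured by: cytometric PE anti-B7-1 and Alexa647 anti-CD8 signals after 1% paraformaldehyde fixation; Timing: binding step 1.5 h, 37 °C, antibody labelling 20 min, ice.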
# CHT block conf = human CHT inhibition, confirmatory screen; shares compounds with CHT inh; 70% of 2,400 active; CHT-expressing cells, choline membrane potential dye; LV-to-AA substituted CHT, HEK293 cells; CHT activity remaining % of control (active compounds read low), % at 10 µM;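 active means choline transporter activity left, mean of duplicates at 10 µM, below buffer-only control mean minus 3 SD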;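 further: depolarization triggered by choline at its EC90 following an EC20 pre-addition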
# HEK293 CHT ctr = counter-screen for CHT inhibitors: effect in parental HEK293 cells; shares compounds with CHT inh; membrane potential dye, choline response; active = decrease or increase beyond buffer ±3SD; membrane potential ratio readout (active if shifted either direction beyond buffer ±3SD; no single direction) at 10 µM; 4% of 2,400 active; AID 493222;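 further: parental cells lack the transporter so any hit is non-specific; ratio is peak minus trough fluorescence over baseline after EC90 choline challenge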
# A number is an active result; - = inactive; . = not tested or not shown.
SMILES,CHT allo act,VLA-4 inh,CHT inh,T cell modulator,CHT block conf,HEK293 CHT ctr
Cc1ccc(C)c(OCc2nc3ccc(S(=O)(=O)Nc4c(C)n(C)n(-c5ccccc5)c4=O)cc3[nH]2)c1,-,-,-,-,.,.
Cn1ncc(Cl)c1C(=O)N1CCN(c2ccc(Cl)c(Cl)c2)CC1,-,-,-,-,.,.
CCc1noc(C)c1C(=O)OCC(=O)NC(=O)c1ccccc1,-,-,-,-,.,.
Cc1nnc(SCc2nc3ccccc3[nH]2)s1,-,-,-,-,.,.
C=CCc1cccc2cc(C(=O)Nc3ccc(F)cc3)c(=O)oc12,-,-,-,-,.,.
Cc1cc(C)c(S(=O)(=O)N2CCOC2CNC(=O)C(=O)NCCN(C)C)c(C)c1 (centres undefined),-,-,-,-,.,.
Cn1c(SCC(=O)NCCc2ccccc2)ncc(C(=O)Nc2ccc(F)cc2)c1=O,-,-,-,-,.,.
COc1ccc(C=O)cc1Cn1cnc2c(cnn2C)c1=O,-,-,-5.71,-,-,-
Cc1ccc([C@H]2C(C(=O)O)=C[C@@H](C(C)(C)C)N2S(=O)(=O)c2ccc(C)cc2)cc1,.,-,.,-,.,.
Cc1occc1-c1nnc(SCC(=O)Nc2nccs2)n1CCc1ccccc1,-,-,-6.51,-,-,-
O=c1c2ccccc2[nH]c(=S)n1CCN1CCCCC1,-,-,-11.6,-,40.2%,-
CC(C)Oc1ccc(C(=O)Nc2ccc(S(=O)(=O)N3CCN(C)CC3)cc2)cc1,-,-,-,-,.,.
COc1cc(NC(=O)CN2CCN(c3ccccc3F)CC2)cc(OC)c1,-,-,-,-,.,.
COc1ccc(C2=NN(c3nc(C(=O)O)cs3)C(O)(C(F)(F)F)C2)c(OC)c1 (centres undefined),-,-,-8.93,-,41.9%,-
COc1ccc(C2=Nn3c(nnc3C3CCCCC3)SC2)cc1OC,-,-,-6.8,-,52%,-
C=C[C@@]1(C)CC(=O)[C@]2(O)[C@@]3(C)[C@@H](O)CCC(C)(C)[C@@H]3[C@H](OC(C)=O)[C@H](O)[C@@]2(C)O1,-,-,-8.1,-,37%,-
Cc1ccc(C(=O)Nc2ncc([N+](=O)[O-])s2)cc1,-,-,-5.9,-,56%,-
C=CCn1cc(C(=O)NCCCN(CC)CC)c(=O)c2cc(S(=O)(=O)N3CCC(C)CC3)ccc21,-,-,-8.56,-,25.7%,-
COc1cc(CNc2ccc(N3CCCCC3)cc2)ccc1OCC(=O)NC(C)(C)C,-,-,-9.9,-,47%,-
COc1ccc(CN2CCN(CC(O)Cn3c4ccccc4c4ccccc43)CC2)cc1 (centres undefined),-,-,-,-,.,.
CC(NC(=O)c1ccc(Br)cc1)c1ccc2c(c1)CCCC2 (centres undefined),-,-,-9.68,-,-,-
Cc1noc(C)c1COC(=O)c1ccccc1Sc1ccccc1C#N,-,-,-6.14,-,-,-
CN1CCN(c2ncc(CN3C(=O)c4ccccc4C3=O)s2)CC1,-,-,-5.28,-,56.6%,-
O=C(CSc1nnc(-c2ccc(O)cc2)n1Cc1ccco1)N1CCc2ccccc2C1,-,-,-5.85,-,-,-
Cc1noc(C)c1S(=O)(=O)Nc1ccc(C(=O)N2CCC(C)CC2)cc1,-,-,-,-,.,.
SMILES,CHT allo act,VLA-4 inh,CHT inh,T cell modulator,CHT block conf,HEK293 CHT ctr
C=CCn1c(CSc2nc3ccccc3s2)nnc1SCC(=O)NCc1ccccc1,-,-,-5.6,-,62%,-
COc1ccc(CCNc2nc(-c3ccc(O)cc3)cs2)cc1OC,-,-,-5.01,-,-,-
Cc1ccccc1CSc1nc(C(C)(C)C)cc(=O)[nH]1,-,-,-,-,.,.
COc1ccccc1CN1C(=O)[C@@H]2C(CCC(N)=O)NC3(C(=O)Nc4c3ccc(Cl)c4C)[C@@H]2C1=O (some centres undefined),-,-,-6.08,-,60.6%,-
CSc1ccccc1C(=O)NCCCn1ccnc1,-,-,-,-,.,.
COc1ccc(Cl)cc1S(=O)(=O)NC(C)C(=O)NCc1ccc2c(c1)OCO2 (centres undefined),-,-,-,-,.,.
Cn1c(=O)n(CC(=O)N2CCN(c3nnc(-c4ccccc4)c4ccccc34)CC2)c2ccccc21,-,-,-5.8,-,-,-
CCc1ccc(OCc2nnc(SCC(=O)N3CCOCC3)o2)cc1,-,-,-,-,.,.
COc1ccc(OC)c(NC(=O)CCN2C(=O)c3ccccc3C2=O)c1,-,-,-,-,.,.
Cn1c(CCN2CCOCC2)nc2cc(NC(=O)c3cccs3)ccc21,-,-,-,-,.,.

# Assay outcomes: PubChem, several laboratories
